Laboratory results taken from ChEMBL document CHEMBL1130040, “Synthesis and structure-activity relationships of a new model of arylpiperazines. 2. Three-dimensional quantitative structure-activity relationships of hydantoin-phenylpiperazine derivatives with affinity for 5-HT1A and alpha 1 receptors. A comparison of CoMFA models” (J Med Chem, 1997).
pKi: −log10 of the molar value.

What was measured:
[1] = biological target: T1, Adrenergic receptor alpha-1 (Rattus norvegicus, UniProt P15823+P23944+P43140); assay: Tested in vitro for binding affinity by measuring its ability to inhibit [3H]prazosin binding at alpha-1 adrenergic receptor in rat cerebral cortex membranes.; assay type: cell membranes
T1 sequence (P15823 whole entry): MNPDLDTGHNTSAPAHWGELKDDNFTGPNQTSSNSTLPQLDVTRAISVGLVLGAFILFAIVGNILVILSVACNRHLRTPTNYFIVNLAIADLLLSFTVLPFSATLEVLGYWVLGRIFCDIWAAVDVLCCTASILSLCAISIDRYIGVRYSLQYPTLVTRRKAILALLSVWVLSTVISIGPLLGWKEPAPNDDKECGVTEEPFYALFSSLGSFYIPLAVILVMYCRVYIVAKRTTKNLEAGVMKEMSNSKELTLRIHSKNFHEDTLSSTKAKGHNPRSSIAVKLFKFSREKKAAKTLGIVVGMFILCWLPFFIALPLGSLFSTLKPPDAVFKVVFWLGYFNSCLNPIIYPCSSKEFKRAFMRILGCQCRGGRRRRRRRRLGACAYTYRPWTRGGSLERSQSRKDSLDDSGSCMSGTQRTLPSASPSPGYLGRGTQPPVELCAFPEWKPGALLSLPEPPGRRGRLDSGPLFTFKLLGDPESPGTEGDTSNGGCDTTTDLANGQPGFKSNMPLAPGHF
T1 sequence (P23944 whole entry): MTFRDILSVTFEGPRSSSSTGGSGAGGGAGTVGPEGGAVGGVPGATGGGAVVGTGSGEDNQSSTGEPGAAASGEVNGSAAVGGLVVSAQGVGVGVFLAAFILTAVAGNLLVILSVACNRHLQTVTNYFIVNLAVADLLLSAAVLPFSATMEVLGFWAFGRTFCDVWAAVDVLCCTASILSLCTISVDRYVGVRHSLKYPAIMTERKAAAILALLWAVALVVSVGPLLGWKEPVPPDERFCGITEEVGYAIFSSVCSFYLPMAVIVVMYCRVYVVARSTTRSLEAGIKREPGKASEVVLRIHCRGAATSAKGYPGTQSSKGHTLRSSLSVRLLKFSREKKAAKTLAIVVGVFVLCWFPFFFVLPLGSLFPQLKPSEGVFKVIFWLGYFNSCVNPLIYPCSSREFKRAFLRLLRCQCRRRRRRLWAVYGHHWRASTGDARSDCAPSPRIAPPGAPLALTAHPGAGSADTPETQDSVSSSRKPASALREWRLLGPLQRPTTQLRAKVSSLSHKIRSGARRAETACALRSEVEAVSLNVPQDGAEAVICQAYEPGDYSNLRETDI
T1 sequence (P43140 whole entry): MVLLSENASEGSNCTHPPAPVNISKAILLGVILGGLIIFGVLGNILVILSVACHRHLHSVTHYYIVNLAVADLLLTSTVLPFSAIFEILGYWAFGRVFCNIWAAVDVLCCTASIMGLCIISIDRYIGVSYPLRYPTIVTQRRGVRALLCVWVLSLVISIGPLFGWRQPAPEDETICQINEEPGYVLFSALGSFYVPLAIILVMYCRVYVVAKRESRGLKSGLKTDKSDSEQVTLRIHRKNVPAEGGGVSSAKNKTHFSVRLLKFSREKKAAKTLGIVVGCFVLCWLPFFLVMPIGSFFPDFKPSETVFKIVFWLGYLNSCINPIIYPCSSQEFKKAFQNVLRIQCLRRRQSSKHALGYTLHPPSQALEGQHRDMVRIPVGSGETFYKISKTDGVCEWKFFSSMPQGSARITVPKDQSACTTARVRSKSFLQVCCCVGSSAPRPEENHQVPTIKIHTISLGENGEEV
How it was run: (§1)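 Rat cerebral cortex homogenized in ice-cold 50 mM Tris-HCl/10 mM MgCl2 (pH 7.7), centrifuged at 30000g, washed twice. About 250 μg membrane protein incubated at 25 °C for 30 min with 0.2 nM [3H]prazosin plus several competitor concentrations. Compounds first screened at 10^-6 M; dose-response curves done where displacement reached ≥55%.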

[2] = biological target: T2, 5-hydroxytryptamine receptor 1A (Rattus norvegicus, UniProt P19327); assay: Tested in vitro for binding affinity by measuring its ability to inhibit [3H]8-OH-DPAT binding at 5-hydroxytryptamine 1A receptor in rat cerebral cortex membranes.; assay type: cell membranes
T2 sequence (P19327 whole entry): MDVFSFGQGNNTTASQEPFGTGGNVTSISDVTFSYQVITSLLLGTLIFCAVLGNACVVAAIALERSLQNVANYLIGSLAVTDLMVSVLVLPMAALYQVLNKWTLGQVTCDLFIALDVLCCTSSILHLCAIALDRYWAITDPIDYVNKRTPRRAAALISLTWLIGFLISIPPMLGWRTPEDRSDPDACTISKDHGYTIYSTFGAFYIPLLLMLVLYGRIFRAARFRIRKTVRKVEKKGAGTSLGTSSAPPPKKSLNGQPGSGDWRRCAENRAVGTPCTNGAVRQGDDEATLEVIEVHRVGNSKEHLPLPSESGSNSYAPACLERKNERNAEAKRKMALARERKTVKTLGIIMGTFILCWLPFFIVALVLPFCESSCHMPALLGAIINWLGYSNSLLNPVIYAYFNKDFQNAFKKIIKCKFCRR
How it was run: (§2)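 Rat cortex homogenized in ice-cold 50 mM Tris-HCl (pH 7.7), spun at 28000g, washed twice, preincubated 37 °C 10 min, resuspended in Tris/5 mM MgSO4/0.5 mM EDTA (pH 7.4). About 1 mg protein incubated 15 min at 37 °C with 0.6 nM [3H]-8-OH-DPAT and competitor, in buffer with 10 nM clonidine and 30 nM prazosin. Nonspecific binding: 10 μM 5-HT. Prescreen at 10^-6 M; curves run if displacement ≥55%.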

[3] = biological target: T2, 5-hydroxytryptamine receptor 1A; assay: In vitro binding affinity against 5-hydroxytryptamine 1A receptor of rat cerebral cortex using [3H]8-OH-DPAT as radioligand.; assay type: tissue-based; how it was run: as §2
[4] = biological target: T1, Adrenergic receptor alpha-1; assay: In vitro binding affinity against alpha-1 adrenergic receptor of rat cerebral cortex using [3H]prazosin as radioligand.; assay type: tissue-based; how it was run: as §1

Compound	Ki [1]	pKi [2]	Ki [4]	also measured
CC(C)C(=O)Nc1cccc(N2CCN(CCCCN3C(=O)C4CCCN4C3=O)CC2)c1.Cl (stereo not drawn)	> 10 µM	6.99	–	–
O=C1C2CCCCN2C(=O)N1CCN1CCN(c2ccc(F)cc2)CC1 (stereo not drawn)	–	4.72	–	–
O=C1C2CCCCN2C(=O)N1CCN1CCN(c2ccccc2)CC1 (stereo not drawn)	–	5.87	–	–
COc1ccccc1N1CCN(CN2C(=O)C3CCCCN3C2=O)CC1 (stereo not drawn)	–	–	–	pKi [3]: 7.51
O=C1C2CCCCN2C(=O)N1CN1CCN(c2cccc(C(F)(F)F)c2)CC1 (stereo not drawn)	–	–	3.296 µM	–
O=C1C2CCCN2C(=O)N1CN1CCN(c2ccc([N+](=O)[O-])cc2)CC1 (stereo not drawn)	–	–	260 µM	pKi [3]: 5.22
O=C1C2CCCN2C(=O)N1CCN1CCN(c2ccccc2)CC1 (stereo not drawn)	–	5.12	–	–
Nc1ccc(N2CCN(CCCCN3C(=O)C4CCCN4C3=O)CC2)cc1 (stereo not drawn)	–	< 5.00	–	–
O=C1C2CCCCN2C(=O)N1CCCN1CCN(c2ccc([N+](=O)[O-])cc2)CC1 (stereo not drawn)	6.652 µM	4.51	–	–
O=C1C2CCCCN2C(=O)N1CCN1CCN(c2ccc([N+](=O)[O-])cc2)CC1 (stereo not drawn)	199 µM	4.03	–	–
O=C1C2CCCCN2C(=O)N1CCN1CCN(c2cccc(C(F)(F)F)c2)CC1 (stereo not drawn)	4.325 µM	–	–	–
O=C1C2CCCCN2C(=O)N1CN1CCN(c2ccccc2)CC1 (stereo not drawn)	–	–	2.075 µM	–
O=C1C2CCCN2C(=O)N1CN1CCN(c2ccc(F)cc2)CC1 (stereo not drawn)	–	–	1.193 µM	–
O=C1C2CCCN2C(=O)N1CN1CCN(c2cccc(C(F)(F)F)c2)CC1 (stereo not drawn)	–	–	3.296 µM	–
O=C1C2CCCN2C(=O)N1CCN1CCN(c2ccc(F)cc2)CC1 (stereo not drawn)	–	4.62	–	–
O=C1C2CCCN2C(=O)N1CCCN1CCN(c2ccc([N+](=O)[O-])cc2)CC1 (stereo not drawn)	7.533 µM	–	–	–
O=C1C2CCCN2C(=O)N1CN1CCN(c2ccccc2)CC1 (stereo not drawn)	–	–	2.588 µM	–
O=C1C2CCCN2C(=O)N1CCN1CCN(c2ccc([N+](=O)[O-])cc2)CC1 (stereo not drawn)	260 µM	3.30	–	–
O=C1C2CCCN2C(=O)N1CCCN1CCN(c2ccc(F)cc2)CC1 (stereo not drawn)	–	5.93	–	–
O=C1C2CCCCN2C(=O)N1CN1CCN(c2ccc([N+](=O)[O-])cc2)CC1 (stereo not drawn)	–	–	260 µM	pKi [3]: 5.22
O=C1C2CCCN2C(=O)N1CCCCN1CCN(c2ccc([N+](=O)[O-])cc2)CC1 (stereo not drawn)	–	4.62	–	–
O=C1C2CCCN2C(=O)N1CCN1CCN(c2cccc(C(F)(F)F)c2)CC1 (stereo not drawn)	3.935 µM	–	–	–
